Assay results taken from ChEMBL document CHEMBL4732185, “Synthesis, biological evaluation and structure-activity relationship of novel dichloroacetophenones targeting pyruvate dehydrogenase kinases with potent anticancer activity” (Eur J Med Chem, 2021).

Experiments:
A549 = assay: Antiproliferative activity against human A549 cells assessed as growth inhibition at 10 uM after 72 hrs by MTT assay relative to control; assay type: functional; conditions: read-out: GI
Outline: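 Single-concentration MTT screen on MCF-7 and A549 cells grown in DMEM + 10% FBS. Cells at 3000–6000/well, cultured overnight, then given compound in buffer with 1% DMSO for 72 h. MTT (0.5 mg/mL) added for 4 h, formazan dissolved in DMSO, A570 read. Percent inhibition reported as the average ± S.D. of three independent measurements.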

[1] = Inhibition of PDK (unknown origin) using RYHGHSMSDP as substrate after 30 mins by Kinase-Glo luminescent assay; set-up: species or system Homo sapiens
[2] = biological target: [Pyruvate dehydrogenase (acetyl-transferring)] kinase isozyme 4, mitochondrial (Homo sapiens, UniProt Q16654); assay: Binding affinity to PDK4 (unknown origin) by isothermal titration calorimetry
[Pyruvate dehydrogenase (acetyl-transferring)] kinase isozyme 4, mitochondrial, sequence (Q16654 whole entry): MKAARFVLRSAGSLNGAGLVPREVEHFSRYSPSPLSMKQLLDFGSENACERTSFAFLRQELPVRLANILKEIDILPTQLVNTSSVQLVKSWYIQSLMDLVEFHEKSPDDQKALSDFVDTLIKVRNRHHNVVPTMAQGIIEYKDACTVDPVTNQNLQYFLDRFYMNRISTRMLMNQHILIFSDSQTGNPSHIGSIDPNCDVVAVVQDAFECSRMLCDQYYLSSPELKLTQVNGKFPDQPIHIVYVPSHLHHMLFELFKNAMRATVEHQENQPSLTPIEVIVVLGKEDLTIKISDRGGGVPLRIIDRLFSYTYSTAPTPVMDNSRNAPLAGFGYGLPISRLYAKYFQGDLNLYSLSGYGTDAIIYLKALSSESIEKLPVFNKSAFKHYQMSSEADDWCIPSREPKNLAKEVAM
Outline: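 Isothermal titration calorimetry at 25 °C. Compound dissolved in DMSO, diluted to 100 µM in buffer and placed in the titration syringe; 250 µL of PDK protein solution in the reaction cell. Titrant added in 2.5 µL increments per injection.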

A-375 [3] = assay: Induction of apoptosis in human A375 cells assessed as early apoptotic cells at 1 uM after 36 hrs by annexinV-FITC/propidium iodide staining based flow cytometric analysis (reference value: 3.2%); assay type: functional
A-375 [4] = assay: Induction of apoptosis in human A375 cells assessed as necrotic cells at 1 uM after 36 hrs by annexinV-FITC/propidium iodide staining based flow cytometric analysis (reference value: 1.63%); assay type: functional

SMILES: CC(C)(CO)c1ccc(Nc2ccc(C(=O)C(Cl)Cl)cc2[N+](=O)[O-])cc1
- inhibition of growth at 10 µM (A549): 98.6%
- EC50 [1]: 0.09 µM
- Kd [2]: 9.2 µM
- Activity (A-375 [3]): 6.64%
- Activity (A-375 [4]): 4.06%
